Key:
[1] = Brain to serum concentration ratio, Kp of the compound in C57BL/6 mouse assessed as 2-(3-chloro-4-((3-((7-propyl-3-(trifluoromethyl)-benzo[d]isoxazol-6-yl)oxy)propyl)thio)phenyl)acetic acid level at 9.14 umol/kg, ip by LC-MS/MS analysis; type: ADME, organism-based
How it was run: (§1)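 Brain-to-serum ratio Kp was calculated from brain and serum parent-drug AUC0.5–6 h (ng/g*h). These AUCs came from male C57BL/6 mice (n=3 per time point) given parent drug or equimolar prodrug at […] i.p. in DMSO, sampled at 0.5, 2 and 6 h. Parent acid was quantified by LC-MS/MS with d₆-sobetirome internal standard.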

[2] = AUC (0.5 to 6 hrs) in C57BL/6 mouse brain assessed as 2-(3-chloro-4-((3-((7-propyl-3-(trifluoromethyl)-benzo[d]isoxazol-6-yl)oxy)propyl)thio)phenyl)acetic acid level at 9.14 umol/kg, ip by LC-MS/MS analysis; type: ADME, organism-based; parameters: time upper 6 hr, dose 9.14 umol/kg, time lower 0.5 hr, route intraperitoneal; details: in vivo
How it was run: (§2)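 Male wild-type C57BL/6 mice (8−10 weeks, n=3 per time point) received parent drug or equimolar prodrug at […] i.p. in DMSO. Brain and serum were collected at 0.5, 2 and 6 h. Parent acid was quantified by LC-MS/MS against vehicle-tissue standard curves with d₆-sobetirome internal standard. AUC0.5–6 h was computed from the time course; mean ± SEM.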

[3] = Prodrug conversion in C57BL/6 mouse brain assessed as 2-(3-chloro-4-((3-((7-propyl-3-(trifluoromethyl)-benzo[d]isoxazol-6-yl)oxy)propyl)thio)phenyl)acetic acid level at 9.14 umol/kg, ip measured after 1 hr in presence of FAAH inhibitor PF-3845 by LC-MS/MS analysis; type: ADME, organism-based; details: in vivo
How it was run: (§3)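 Male C57BL/6 mice (n=3) received PF-3845 at 1 mg/kg i.p., then prodrug at […] i.p. 1 h later; comparators received prodrug alone. Vehicle was DMSO. Whole brain was taken 1 h after prodrug and homogenized in water with d₆-sobetirome internal standard. It was extracted with EtOAc/MeCN and parent acid was measured by LC-MS/MS; mean ± SEM, 2-tailed unpaired t test.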

[4] = molecular target: T1, Fatty-acid amide hydrolase 1 (Homo sapiens, UniProt O00519); assay: Substrate activity at FAAH1 in human brain S9 fraction assessed as 2-(3-chloro-4-((3-((7-propyl-3-(trifluoromethyl)-benzo[d]isoxazol-6-yl)oxy)propyl)thio)phenyl)acetic acid level at 100 uM measured after 15 mins by LC-MS/MS analysis; type: ADME, subcellular; details: s9, 0.25 h
T1 sequence (O00519 whole entry): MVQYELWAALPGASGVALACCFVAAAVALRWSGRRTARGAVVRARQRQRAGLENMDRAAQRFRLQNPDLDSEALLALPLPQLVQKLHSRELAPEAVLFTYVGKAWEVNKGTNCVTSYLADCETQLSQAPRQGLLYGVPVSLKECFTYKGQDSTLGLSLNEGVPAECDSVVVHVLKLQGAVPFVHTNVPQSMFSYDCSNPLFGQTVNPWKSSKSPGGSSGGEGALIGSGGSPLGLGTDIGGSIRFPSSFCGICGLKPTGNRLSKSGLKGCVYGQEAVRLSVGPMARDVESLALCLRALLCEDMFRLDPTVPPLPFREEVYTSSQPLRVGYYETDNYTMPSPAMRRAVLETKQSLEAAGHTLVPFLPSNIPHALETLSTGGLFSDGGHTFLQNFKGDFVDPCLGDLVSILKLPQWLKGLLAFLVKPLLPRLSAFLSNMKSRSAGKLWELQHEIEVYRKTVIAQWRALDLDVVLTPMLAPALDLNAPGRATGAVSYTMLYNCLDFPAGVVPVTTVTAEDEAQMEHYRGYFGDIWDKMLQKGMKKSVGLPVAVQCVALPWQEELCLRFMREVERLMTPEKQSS
How it was run: (§4)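 Human brain S9 at 1 mg/mL, with or without […] PF-3845, was prewarmed 5 min at 37 °C. It was incubated 15 min at 37 °C with 100 µM prodrug (final), then quenched with MeCN/DMF containing d₆-sobetirome. Parent acid was measured by LC-MS/MS. FAAH-dependent level = untreated sample (n=3) minus mean PF-3845 samples (n>2).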

[5] = AUC (0.5 to 6 hrs) in C57BL/6 mouse serum assessed as 2-(3-chloro-4-((3-((7-propyl-3-(trifluoromethyl)-benzo[d]isoxazol-6-yl)oxy)propyl)thio)phenyl)acetic acid level at 9.14 umol/kg, ip by LC-MS/MS analysis; type: ADME, organism-based; parameters: dose 9.14 umol/kg, time 0.5-6 hr, route intraperitoneal; details: in vivo; how it was run: as §2
[6] = Renal toxicity in C57BL/6 mouse assessed effect on Fasn gene expression in kidney at 9.14 umol/kg, ip administered once daily for 7 days by Trizol reagent based RT-qPCR analysis; type: organism-based; details: in vivo, 168 h
How it was run: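 Male C57BL/6 mice (n=5) were dosed once daily for 7 days i.p. with parent drug at […], equimolar prodrug, or vehicle. The vehicle was 1:1:8 Kolliphor:NMP:water. Target gene expression was compared between groups per tissue by 2-tailed unpaired t test.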

[7] = Prodrug conversion in C57BL/6 mouse brain assessed as 4-chlorobenzoate formation at 9.14 umol/kg, ip measured up to 6 hrs by LC-MS/MS analysis; type: ADME, organism-based; details: in vivo, BLD = below limit of detection
How it was run: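 Male C57BL/6 mice (n=3) received prodrug at […] i.p. in DMSO. Brain was collected at 0.5, 2 and 6 h. The 4-chlorobenzoate cleavage product was sought by LC-MS/MS against a vehicle-brain standard curve with d₆-sobetirome internal standard; the limit was LoQ.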

[8] = Prodrug conversion in C57BL/6 mouse brain assessed as bezafibrate level at 9.14 umol/kg, ip measured after 1 hr in presence of FAAH inhibitor PF-3845 by LC-MS/MS analysis; type: ADME, organism-based; details: in vivo; how it was run: as §3
[9] = molecular target: T2, Fatty-acid amide hydrolase 2 (Homo sapiens, UniProt Q6GMR7); assay: Substrate activity at FAAH2 in human brain S9 fraction assessed as bezafibrate level at 100 uM measured after 15 mins by LC-MS/MS analysis; type: ADME, subcellular; details: s9, 0.25 h; how it was run: as §4
T2 sequence (Q6GMR7 whole entry): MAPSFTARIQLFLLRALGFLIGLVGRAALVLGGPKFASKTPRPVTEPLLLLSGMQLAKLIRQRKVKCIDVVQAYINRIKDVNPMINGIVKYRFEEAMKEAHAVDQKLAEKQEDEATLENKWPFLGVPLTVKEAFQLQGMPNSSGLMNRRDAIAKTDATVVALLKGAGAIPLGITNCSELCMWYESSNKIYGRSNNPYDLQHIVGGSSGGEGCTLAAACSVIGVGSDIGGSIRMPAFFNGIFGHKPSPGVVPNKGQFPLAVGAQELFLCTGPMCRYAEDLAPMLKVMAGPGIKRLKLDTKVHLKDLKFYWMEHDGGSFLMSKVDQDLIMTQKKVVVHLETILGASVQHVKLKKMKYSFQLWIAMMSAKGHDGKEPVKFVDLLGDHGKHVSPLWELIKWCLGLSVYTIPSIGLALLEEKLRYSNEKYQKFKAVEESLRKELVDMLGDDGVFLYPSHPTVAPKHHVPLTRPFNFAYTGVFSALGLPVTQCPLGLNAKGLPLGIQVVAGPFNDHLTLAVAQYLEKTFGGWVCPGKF

[10] = AUC (0.5 to 6 hrs) in C57BL/6 mouse brain assessed as bezafibrate level at 9.14 umol/kg, ip by LC-MS/MS analysis; type: ADME, organism-based; parameters: time 0.5-6 hr, dose 9.14 umol/kg, route intraperitoneal; details: in vivo; how it was run: as §2
[11] = Brain to serum concentration ratio, Kp of the compound in C57BL/6 mouse assessed as bezafibrate level at 9.14 umol/kg, ip by LC-MS/MS analysis; type: ADME, organism-based; how it was run: as §1
[12] = AUC (0.5 to 6 hrs) in C57BL/6 mouse serum assessed as bezafibrate level at 9.14 umol/kg, ip by LC-MS/MS analysis; type: ADME, organism-based; parameters: dose 9.14 umol/kg, time upper 6 hr, time lower 0.5 hr, route intraperitoneal; details: in vivo; how it was run: as §2

Kp [1]	AUC [2] [ng·h/g]	Drug metabolism [3]	Drug metabolism [4]	AUC [5] [ng·h/g]	Drug metabolism [7]	Drug metabolism [8]	Drug metabolism [9]	AUC [10] [ng·h/g]	Kp [11]	AUC [12] [ng·h/g]	Compound	Drug metabolism [6]
0.05	12.64	Metabolite_Notdetected	Metabolite_Notdetected	276.5	–	–	–	–	–	–	CCCc1c(OCCCSc2ccc(CC(=O)NC)cc2Cl)ccc2c(C(F)(F)F)noc12	–
–	–	–	–	–	Bld	Metabolite_Notdetected	Metabolite_Detected	26.3	0.06	470.6	CNC(=O)C(C)(C)Oc1ccc(CCNC(=O)c2ccc(Cl)cc2)cc1	Metabolite_Detected

Reference: ChEMBL document CHEMBL4622977, “A CNS-Targeting Prodrug Strategy for Nuclear Receptor Modulators” (J Med Chem, 2020)
